An excerpt weighted towards active compounds, which were near 4% of everything screened.
TAAR1 antagonist – human TAAR1 antagonism. Q96RJ0. CHO RD-HGA16 TAAR1, Fluo-8 calcium fluorescence, antagonist. inhibition, % at 3 µM. 360,000 compounds, 1.5% hits. AID 624466;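 active = inhibition above a per-plate cutoff, the mean inhibition of test compounds on that plate plus 3 SD, cut at about 49% in these data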;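 note: 0% = DMSO plus EC80 beta-PEA response and 100% = DMSO alone without agonist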
Target sequence (Q96RJ0 whole entry, looked up): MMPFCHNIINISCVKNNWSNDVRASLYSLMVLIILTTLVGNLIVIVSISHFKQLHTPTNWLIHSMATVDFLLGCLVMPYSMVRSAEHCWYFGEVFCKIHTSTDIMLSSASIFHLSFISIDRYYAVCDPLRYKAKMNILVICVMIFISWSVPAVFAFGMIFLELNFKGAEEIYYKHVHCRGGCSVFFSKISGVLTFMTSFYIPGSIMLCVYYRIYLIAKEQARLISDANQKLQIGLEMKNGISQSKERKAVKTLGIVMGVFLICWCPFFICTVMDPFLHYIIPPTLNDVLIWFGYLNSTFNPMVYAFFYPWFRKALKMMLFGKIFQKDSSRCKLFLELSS
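Material: RD-HGA16 CHO cells with stable hTAAR1 and Gα16; Dosing: single nominal final test compound concentration of 3 µM; Schedule: seeding 17-24 h prior, 75-min 37 °C, 30-min RT dye loading; Detection: kinetic Fluo-8 calcium fluorescence measurement; Measure: % inhibition from peak post-agonist over basal fluorescence ratio; Benchmarks: vehicle and agonist controls.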
MPTP block – blocks calcium-induced mitochondrial swelling; isolated mouse mitochondria, Ca2+ swelling absorbance, 30 min; inhibition, % at 10 µM; 360,000 compounds, 1.4% hits; AID 602449;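 active = inhibition of 50% or more, scaled per plate between neutral and stimulator controls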;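 note: 0% = DMSO wells given calcium and 100% = 1 mM EGTA wells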
TAAR1 ag – human TAAR1 agonism | 360,000 compounds, 0.99% hits | CHO RD-HGA16 TAAR1, Fluo-8 calcium fluorescence; vehicle wells 0%, saturating PEA agonist 100% | activation, % at 3 µM;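 active = activation above the mean activation of all test compounds in the run plus 3 SD, cut at about 38% in these data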
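test system = CHO RD-HGA16 cells carrying human TAAR1 plus Gα16 | schedule = 17-24 h seeding, 75 min 37 °C dye, 30 min RT | compound dosing = 3 µM single concentration | control set = DMSO and PEA EC100 | replicates = n 1 | signal = Fluo-8 fluorescence, 5 s baseline then 140 s kinetic read | measure = percent activation vs PEA EC100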
DAGLB inh – diacylglycerol lipase beta (human) inhibition. Q8NCG7. HEK293T DAGLB membrane lysate, EnzChek fluorogenic substrate. inhibition, % at 5.17 µM. 340,000 compounds, 0.059% hits. AID 504411; in the data active = inhibition above about 34%;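 note: 0% = enzyme with vehicle and 100% = wells lacking enzyme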
GPR7 antag – antagonists of human GPR7 (neuropeptides B/W receptor 1); inhibition, % at 4.4 µM; 290,000 compounds, 1.1% hits; GPR7-expressing cells, fluorescence antagonist assay; P48145; AID 1861; in the data active = inhibition above about 16%, passing the limit was not always enough;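 note: cells stimulated with the agonist NPW; 0% = agonist with vehicle and 100% = vehicle without agonist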
Target sequence (P48145 whole entry, looked up): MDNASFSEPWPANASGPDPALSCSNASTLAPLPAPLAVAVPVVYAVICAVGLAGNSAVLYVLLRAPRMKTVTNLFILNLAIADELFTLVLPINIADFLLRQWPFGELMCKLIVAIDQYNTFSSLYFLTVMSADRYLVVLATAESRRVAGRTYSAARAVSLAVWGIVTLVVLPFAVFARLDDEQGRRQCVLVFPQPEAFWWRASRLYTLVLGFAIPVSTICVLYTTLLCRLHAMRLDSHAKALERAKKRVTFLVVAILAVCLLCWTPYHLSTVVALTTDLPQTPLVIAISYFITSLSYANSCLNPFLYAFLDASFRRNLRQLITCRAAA
nonsel antag count – counter-screen for TAAR1 antagonists: nonselective antagonists; shares compounds with TAAR1 antagonist; counterscreen cell line, calcium fluorescence, antagonist mode; inhibition, % at 3 µM; 2,400 compounds, 77% hits; AID 651780; in the data active = inhibition above about 22%;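 note: CHO-Ga16 host cells stimulated with ATP at an EC80 level; 0% = agonist EC80 plus vehicle and 100% = vehicle without agonist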
TAAR1 antag conf – confirmation of human TAAR1 antagonists; AID 651785; TAAR1-expressing cells, fluorescence antagonist read-out; shares compounds with TAAR1 antagonist; inhibition, % at 3 µM; 2,400 compounds, 40% hits; in the data active = inhibition above about 49%;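 note: CHO-Ga16 host cells challenged with agonist PEA near its EC80; 0% = agonist at EC80 plus vehicle and 100% = vehicle with no agonist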
Ga16 nonsel ag – nonselective Ga16 agonism, counter-screen; shares compounds with TAAR1 antagonist; Ga16-expressing cells, calcium fluorescence, agonist counterscreen; activation, % at 3 µM; 2,400 compounds, 18% hits; in the data active = activation above about 12%;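 note: 0% = vehicle wells and 100% = saturating stimulus response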
TAAR1 ag counter – TAAR1 agonism, antagonist counter-screen | shares compounds with TAAR1 antagonist | hTAAR1 cell line, fluorescence activation, agonist mode | 2,400 compounds, 2% hits | AID 651955 | activation, % at 3 µM; in the data active = activation above about 37%;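 note: CHO cells stably expressing TAAR1 with calcium dye readout; 0% = DMSO vehicle and 100% = full agonist response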
Active calls of the source: *; nt = no result shown.

SMILES	TAAR1 antagonist	MPTP block	TAAR1 ag	DAGLB inh	GPR7 antag	nonsel antag count	TAAR1 antag conf	Ga16 nonsel ag	TAAR1 ag counter
NC(=O)COc1cccc(/C=N/NC(=O)c2ccc(-n3cccc3)cc2)c1	84*	3	7	-3	6	18	55*	5	3
O=c1c(/C=N\NS(=O)(=O)c2ccccc2)coc2ccc(Cl)cc12	59*	1	9	-4	-5	26*	49*	6	10
COc1ccc(CN2C[C@H](COCc3ccccc3)Oc3cccc(F)c3S2(=O)=O)cc1	15	nt	2	nt	nt	nt	nt	nt	nt
CO[C@@H]1CN(C)C(=O)c2ccc(NC(=O)C3CCCC3)cc2OC[C@@H](C)N(Cc2ccc(F)cc2)C[C@H]1C	-9	1	3	nt	nt	nt	nt	nt	nt
CC(=O)C1=C(C)N(Cc2ccc(Br)cc2)C(=S)NC1c1cccc(Cl)c1 (centres undefined)	27	nt	1	nt	nt	nt	nt	nt	nt
COCCN(C(=O)COC(=O)/C=C/c1ccc(OC)c(OC)c1)c1c(N)n(Cc2ccccc2)c(=O)[nH]c1=O	-1	-1	1	3	nt	nt	nt	nt	nt
COc1cc2cc(C(c3nnnn3C3CCCC3)N3CCCCC3)c(=O)[nH]c2cc1OC (centres undefined)	13	-2	4	1	-10	nt	nt	nt	nt
O=C(CNC1CCCCC1)Nc1cccc([N+](=O)[O-])c1	-14	1	1	8	nt	nt	nt	nt	nt
COc1ccc(-n2nc(C(=O)NCC(=O)NCC3COc4ccccc4O3)c3ccccc3c2=O)cc1OC (centres undefined)	58*	1	13	-7	-14	27*	49*	7	5
CC1(C(=O)NCc2cccs2)CCN1CCc1ccccc1 (centres undefined)	-7	0	2	nt	nt	nt	nt	nt	nt
CC(=O)OCC(=O)Nc1ccc([N+](=O)[O-])cc1Cl	4	1	-1	1	-16	nt	nt	nt	nt
COc1ccc(OCCSc2nc3ccccc3n2CC(=O)O)cc1	5	0	15	4	0	nt	nt	nt	nt
COc1ccc(CNC(=O)C(c2cccs2)N(Cc2ccco2)C(=O)Cc2cccs2)cc1 (centres undefined)	67*	0	18	-3	-6	30*	47	9	8
Cc1nn(Cc2c(F)c(F)c(F)c(F)c2F)c(C)c1NC(=O)c1ccc(COc2ccccc2Cl)cc1	nt	-2	nt	0	-14	14	nt	5	nt
O=Cc1coc([B-](F)(F)F)c1	-17	nt	5	nt	nt	nt	nt	nt	nt
COc1cc(/C=C2/C(=O)N(c3ccc(C)c(C)c3)N=C2C)cc([N+](=O)[O-])c1O	-14	3	-2	14	-7	nt	nt	nt	nt
O=C1NC(=O)C2(N1)C(=O)c1cccc3cccc2c13 (centres undefined)	17	-1	9	-20	nt	nt	nt	nt	nt
CCc1nonc1NC(=O)c1oc2ccc(F)cc2c1C	-6	-1	-4	-2	-23	nt	nt	nt	nt
COc1cc(-c2cc(C(=O)Nc3ccc(N4CCOCC4)cc3)c3ccccc3n2)cc(OC)c1OC	72*	0	13	2	-20	32*	51*	7	6
COc1ccc(Cl)c(-c2cc(C(=O)NCc3ccc(C(F)(F)F)cc3)[nH]n2)c1	63*	10	22	nt	nt	32*	48	19*	35
C[C@H]1[C@@H]2C[C@@]3(O[C@H](c4ccccn4)N=C3C[C@@H]1c1ccccc1)N(Cc1ccncc1)C2=O	-2	nt	5	nt	nt	nt	nt	nt	nt
COc1ccc(N(C)S(=O)(=O)c2cccc(C(=O)Nc3ccc(-n4cnnn4)cc3)c2)cc1	75*	3	19	2	14	47*	52*	13*	5
CCCCn1c(=N)n(CC(=O)c2ccco2)c2ccccc21	10	0	7	-1	-9	nt	nt	nt	nt
CO[C@H]1CN(C)C(=O)c2cc(NC(=O)C3CCCC3)ccc2OC[C@@H](C)NC[C@H]1C	-10	1	4	nt	nt	nt	nt	nt	nt
CC(=O)Nc1ccc(S(=O)(=O)N(C)CC(=O)OCC(=O)c2cc(C)n(-c3ccc4c(c3)OCO4)c2C)cc1	56*	2	11	-3	-10	23*	36	7	6
SMILES	TAAR1 antagonist	MPTP block	TAAR1 ag	DAGLB inh	GPR7 antag	nonsel antag count	TAAR1 antag conf	Ga16 nonsel ag	TAAR1 ag counter
O=C(CCC(=O)c1cccs1)NCCc1ccc(F)cc1	66*	-1	32	0	nt	9	80*	1	54*
COc1cc(C)ccc1NC(=O)Cc1csc(NC(=O)Nc2ccccc2OC)n1	66*	0	11	2	nt	34*	53*	9	10
COc1ccc(-c2cc(C(=O)N(C)Cc3cccc(OC)c3OC)c3ccccc3n2)cc1OC	62*	-1	12	-4	-9	28*	48	6	7
COC(=O)c1cccc(S(=O)(=O)N(Cc2ccco2)Cc2cc3cc(OC)ccc3[nH]c2=O)c1	58*	5	19	2	-11	24*	59*	10	28
C=CCc1cccc2cc(C(=O)N(C)C)c(=O)oc12	0	0	-1	-4	-1	nt	nt	nt	nt
COc1ccc(CN(C)C(=O)c2cc(-c3ccc(OC)c(OC)c3)nc3ccccc23)c(OC)c1	80*	-2	1	-2	-23	26*	49*	4	3
Cc1ccc(-c2cc(NC(=O)Cc3c(C)[nH]c4ccccc34)ccc2Nc2cccnc2)cc1	-7	nt	-1	nt	nt	nt	nt	nt	nt
O=C(CN1C(=O)C2CC=CCC2C1=O)Nc1nc(-c2ccc(F)c(F)c2)cs1 (centres undefined)	73*	0	27	-1	nt	31*	55*	14*	19
COc1cccc(NC(=O)COc2cc(O)c3c(c2)OC(C)(C)CC3=O)c1	60*	-2	9	-8	-4	27*	45	9	7
Cc1ccc(-c2cc(C(=O)Nc3ccccc3C(N)=O)c3ccccc3n2)o1	66*	7	23	nt	nt	34*	54*	13*	12
COc1ccc(C(=O)Nc2ccc3c(c2)CCCN3C(=O)c2cccs2)c(OC)c1	55*	-2	7	0	-22	26*	40	5	1
COc1ccc(Cc2c(C3CCCCC3)nc3ccc(C)cn23)c(C)c1	-38	nt	3	nt	nt	nt	nt	nt	nt

High-throughput results: PubChem BioAssay, several laboratories
